# Measured values from ChEMBL document CHEMBL5260793, “Novel pyrazolo[3,4-d]pyrimidine with 4-(1H-benzimidazol-2-yl)-phenylamine as broad spectrum anticancer agents: Synthesis, cell based assay, topoisomerase inhibition, DNA intercalation and bovine serum albumin studies” (Eur J Med Chem, 2017).
# The source made the active and inactive calls. The rule behind the calls is not given here.
# Experiments:
# [1] = test system: Panel breast (Carcinoma cell lines); assay: Anticancer activity against human Panel breast (Carcinoma cell lines) assessed as total growth inhibition incubated for 48 hrs by Sulphorhodamine B assay; assay type: functional
# Method in brief: (§1)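 NCI-60 five-dose screen. Cells in RPMI 1640 with 5% FBS and 2 mM L-glutamine were plated at 5,000–40,000 cells/well and held 24 h before dosing. Compounds came from DMSO stocks and were given at five concentrations (10-fold or ½-log dilutions) for 48 h at 37 °C. Adherent cells were TCA-fixed and stained with SRB; A515 was read. GI50 was set from growth = 50% and TGI from Ti = Tz, using Tz/C/Ti.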
# Calf thymus DNA [2] = assay: Binding affinity to calf thymus DNA assessed as decrease in maximum emission wavelength at pH 7.4 at 10 uM by fluorescence spectroscopy; assay type: nucleic-acid assay; conditions: Bos taurus
# Method in brief: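 Compound was held constant (10 μM per legend; 20 μM in methods) and titrated with ct-DNA (0–20 μM) in 10 mM phosphate buffer, pH 7.4. Emission spectra were excited at 300 nm, with a buffer-only control. Binding constant came from a Benesi–Hildebrand plot.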
# [3] = test system: Panel leukemia (Carcinoma cell lines); assay: Anticancer activity against human Panel leukemia (Carcinoma cell lines) assessed as lethality incubated for 48 hrs by Sulphorhodamine B assay; assay type: functional
# [4] = Anticancer activity against human Non-small cell lung cancer cell line assessed as total growth inhibition incubated for 48 hrs by Sulphorhodamine B assay; assay type: functional; method in brief: as §1
# [5] = test system: Panel renal (Carcinoma cell lines); assay: Anticancer activity against human Panel renal (Carcinoma cell lines) assessed as total growth inhibition incubated for 48 hrs by Sulphorhodamine B assay; assay type: functional
# [6] = target: DNA topoisomerase 2-alpha (Homo sapiens) (UniProt P11388); assay: Inhibition of human DNA topoisomerase II-alpha mediated supercoiled pHOT1 plasmid DNA relaxation at 100 uM incubated for 30 mins by ethidium bromide staining based agarose gel electrophoresis analysis
# Method in brief: (§2)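 Reaction buffer: 50 mM Tris-Cl pH 8.0, 120 mM KCl, 10 mM MgCl2, 0.5 mM ATP, 0.5 mM DTT. Each reaction held 500 ng supercoiled pHOT1 and 1 U human Topo IIα, with compound at 10–100 μM, for 30 min at 37 °C. Reactions were stopped with glycerol/EDTA/bromophenol blue, run on 1% agarose in TBE, and stained with ethidium bromide. Etoposide 25 μM was the positive control.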
# [7] = test system: Panel leukemia (Carcinoma cell lines); assay: Anticancer activity against human Panel leukemia (Carcinoma cell lines) assessed as total growth inhibition incubated for 48 hrs by Sulphorhodamine B assay; assay type: functional
# Albumin = Albumin (Bos taurus, UniProt P02769); assay: Binding affinity to bovine serum albumin assessed as decrease in fluorescence intensity at pH 7.4 at 0 to 30 uM by fluorescence quenching method; conditions: cattle
# [8] = target: DNA topoisomerase 2-alpha (Homo sapiens) (UniProt P11388); assay: Inhibition of human DNA topoisomerase II-alpha mediated supercoiled pHOT1 plasmid DNA relaxation at 75 uM incubated for 30 mins by ethidium bromide staining based agarose gel electrophoresis analysis; method in brief: as §2
# [9] = test system: Panel prostate (Carcinoma cell lines); assay: Anticancer activity against human Panel prostate (Carcinoma cell lines) assessed as total growth inhibition incubated for 48 hrs by Sulphorhodamine B assay; assay type: functional; method in brief: as §1
# [10] = test system: Panel CNS (Carcinoma cell lines); assay: Anticancer activity against human Panel CNS (Carcinoma cell lines) assessed as lethality incubated for 48 hrs by Sulphorhodamine B assay; assay type: functional
# [11] = test system: Panel colon (Carcinoma cell lines); assay: Anticancer activity against human Panel colon (Carcinoma cell lines) assessed as total growth inhibition incubated for 48 hrs by Sulphorhodamine B assay; assay type: functional; method in brief: as §1
# [12] = test system: Panel renal (Carcinoma cell lines); assay: Anticancer activity against human Panel renal (Carcinoma cell lines) assessed as cell growth inhibition incubated for 48 hrs by Sulphorhodamine B assay; assay type: functional; method in brief: as §1
# [13] = test system: Panel leukemia (Carcinoma cell lines); assay: Anticancer activity against human Panel leukemia (Carcinoma cell lines) assessed as cell growth inhibition incubated for 48 hrs by Sulphorhodamine B assay; assay type: functional; method in brief: as §1
# [14] = test system: Panel melanoma (Carcinoma cell lines); assay: Anticancer activity against human Panel melanoma (Carcinoma cell lines) assessed as cell growth inhibition incubated for 48 hrs by Sulphorhodamine B assay; assay type: functional; method in brief: as §1
# [15] = test system: Panel ovarian (Carcinoma cell lines); assay: Anticancer activity against human Panel ovarian (Carcinoma cell lines) assessed as cell growth inhibition incubated for 48 hrs by Sulphorhodamine B assay; assay type: functional; method in brief: as §1
# [16] = test system: Panel CNS (Carcinoma cell lines); assay: Anticancer activity against human Panel CNS (Carcinoma cell lines) assessed as cell growth inhibition incubated for 48 hrs by Sulphorhodamine B assay; assay type: functional; method in brief: as §1
# [17] = test system: Panel colon (Carcinoma cell lines); assay: Anticancer activity against human Panel colon (Carcinoma cell lines) assessed as lethality incubated for 48 hrs by Sulphorhodamine B assay; assay type: functional
# [18] = Anticancer activity against human Non-small cell lung cancer cell line assessed as cell growth inhibition incubated for 48 hrs by Sulphorhodamine B assay; assay type: functional; method in brief: as §1
# [19] = test system: Panel prostate (Carcinoma cell lines); assay: Anticancer activity against human Panel prostate (Carcinoma cell lines) assessed as lethality incubated for 48 hrs by Sulphorhodamine B assay; assay type: functional
# [20] = test system: Panel melanoma (Carcinoma cell lines); assay: Anticancer activity against human Panel melanoma (Carcinoma cell lines) assessed as lethality incubated for 48 hrs by Sulphorhodamine B assay; assay type: functional
# [21] = test system: Panel colon (Carcinoma cell lines); assay: Anticancer activity against human Panel colon (Carcinoma cell lines) assessed as cell growth inhibition incubated for 48 hrs by Sulphorhodamine B assay; assay type: functional; method in brief: as §1
# [22] = test system: Panel breast (Carcinoma cell lines); assay: Anticancer activity against human Panel breast (Carcinoma cell lines) assessed as cell growth inhibition incubated for 48 hrs by Sulphorhodamine B assay; assay type: functional; method in brief: as §1
# [23] = test system: Panel CNS (Carcinoma cell lines); assay: Anticancer activity against human Panel CNS (Carcinoma cell lines) assessed as total growth inhibition incubated for 48 hrs by Sulphorhodamine B assay; assay type: functional; method in brief: as §1
# Calf thymus DNA [24] = assay: Displacement of Ethidium bromide from calf thymus DNA/EtBr complex assessed as decrease in fluorescent intensity by fluorescence based EtBr-displacement assay; assay type: nucleic-acid assay; conditions: Bos taurus
# Method in brief: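 ct-DNA (0–20 μM) was pre-mixed with ethidium bromide, diluted from a 1 mM stock. Compound was then added in 2 μM steps up to 50 μM, with mixing after each addition. Emission was recorded with excitation at 480 nm.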
# [25] = test system: Panel renal (Carcinoma cell lines); assay: Anticancer activity against human Panel renal (Carcinoma cell lines) assessed as lethality incubated for 48 hrs by Sulphorhodamine B assay; assay type: functional
# Calf thymus DNA [26] = assay: Binding affinity to calf thymus DNA assessed as hypochromicity at pH 7.4 at 10 uM by UV-vis absorption spectroscopy; assay type: nucleic-acid assay; conditions: Bos taurus
# Method in brief: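 Absorption titration at 300 K in a 1 cm cell, background subtracted. Compound was fixed (10 μM per legend; 20 μM in methods) with ct-DNA added up to 15–20 μM in 10 mM phosphate buffer, pH 7.4 (A260/A280 1.82). A buffer-addition control was run. K was taken from the 1/(Af−Aobs) vs 1/[DNA] fit.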
# [27] = test system: Panel prostate (Carcinoma cell lines); assay: Anticancer activity against human Panel prostate (Carcinoma cell lines) assessed as cell growth inhibition incubated for 48 hrs by Sulphorhodamine B assay; assay type: functional; method in brief: as §1
# DNA topoisomerase 2-alpha (Homo sapiens), sequence (P11388 whole entry): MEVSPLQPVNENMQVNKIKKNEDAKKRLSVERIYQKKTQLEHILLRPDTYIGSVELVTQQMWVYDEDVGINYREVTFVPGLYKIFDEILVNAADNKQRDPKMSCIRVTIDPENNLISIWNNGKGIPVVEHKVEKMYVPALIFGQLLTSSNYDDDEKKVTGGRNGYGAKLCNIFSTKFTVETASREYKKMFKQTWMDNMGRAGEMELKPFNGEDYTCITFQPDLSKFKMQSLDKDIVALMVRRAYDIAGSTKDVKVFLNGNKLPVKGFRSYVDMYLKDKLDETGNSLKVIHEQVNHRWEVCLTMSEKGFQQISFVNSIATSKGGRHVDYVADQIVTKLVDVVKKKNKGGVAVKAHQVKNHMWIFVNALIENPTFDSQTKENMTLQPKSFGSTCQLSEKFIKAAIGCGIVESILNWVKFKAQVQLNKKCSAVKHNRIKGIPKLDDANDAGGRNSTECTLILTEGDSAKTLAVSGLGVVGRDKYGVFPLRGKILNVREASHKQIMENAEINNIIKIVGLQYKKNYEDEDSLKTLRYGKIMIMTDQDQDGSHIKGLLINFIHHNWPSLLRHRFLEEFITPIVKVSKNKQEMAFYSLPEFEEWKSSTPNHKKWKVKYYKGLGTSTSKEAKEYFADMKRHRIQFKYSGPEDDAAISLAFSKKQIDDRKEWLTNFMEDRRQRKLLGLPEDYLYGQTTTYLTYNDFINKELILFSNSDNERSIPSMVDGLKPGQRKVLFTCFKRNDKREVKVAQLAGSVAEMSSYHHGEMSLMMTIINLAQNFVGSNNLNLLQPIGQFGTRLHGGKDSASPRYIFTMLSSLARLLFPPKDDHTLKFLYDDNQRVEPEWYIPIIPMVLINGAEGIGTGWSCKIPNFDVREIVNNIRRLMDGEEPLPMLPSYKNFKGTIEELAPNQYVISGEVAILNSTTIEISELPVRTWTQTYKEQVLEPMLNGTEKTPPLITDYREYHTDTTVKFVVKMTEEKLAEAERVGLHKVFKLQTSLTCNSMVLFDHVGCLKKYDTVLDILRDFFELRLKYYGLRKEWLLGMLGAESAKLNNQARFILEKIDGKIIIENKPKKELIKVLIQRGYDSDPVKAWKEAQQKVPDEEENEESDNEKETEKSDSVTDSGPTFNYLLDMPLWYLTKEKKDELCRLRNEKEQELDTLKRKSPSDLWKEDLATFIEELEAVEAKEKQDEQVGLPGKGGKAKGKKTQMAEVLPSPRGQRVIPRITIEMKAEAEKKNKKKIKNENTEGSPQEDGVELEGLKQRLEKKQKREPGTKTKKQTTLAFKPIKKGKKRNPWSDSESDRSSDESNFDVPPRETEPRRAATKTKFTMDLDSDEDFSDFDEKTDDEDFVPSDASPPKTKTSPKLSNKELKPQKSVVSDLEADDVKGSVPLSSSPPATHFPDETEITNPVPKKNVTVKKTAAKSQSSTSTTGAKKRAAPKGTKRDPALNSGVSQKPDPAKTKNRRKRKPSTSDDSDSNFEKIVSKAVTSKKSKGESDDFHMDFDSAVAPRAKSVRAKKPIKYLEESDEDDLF
# Albumin, sequence (P02769 whole entry): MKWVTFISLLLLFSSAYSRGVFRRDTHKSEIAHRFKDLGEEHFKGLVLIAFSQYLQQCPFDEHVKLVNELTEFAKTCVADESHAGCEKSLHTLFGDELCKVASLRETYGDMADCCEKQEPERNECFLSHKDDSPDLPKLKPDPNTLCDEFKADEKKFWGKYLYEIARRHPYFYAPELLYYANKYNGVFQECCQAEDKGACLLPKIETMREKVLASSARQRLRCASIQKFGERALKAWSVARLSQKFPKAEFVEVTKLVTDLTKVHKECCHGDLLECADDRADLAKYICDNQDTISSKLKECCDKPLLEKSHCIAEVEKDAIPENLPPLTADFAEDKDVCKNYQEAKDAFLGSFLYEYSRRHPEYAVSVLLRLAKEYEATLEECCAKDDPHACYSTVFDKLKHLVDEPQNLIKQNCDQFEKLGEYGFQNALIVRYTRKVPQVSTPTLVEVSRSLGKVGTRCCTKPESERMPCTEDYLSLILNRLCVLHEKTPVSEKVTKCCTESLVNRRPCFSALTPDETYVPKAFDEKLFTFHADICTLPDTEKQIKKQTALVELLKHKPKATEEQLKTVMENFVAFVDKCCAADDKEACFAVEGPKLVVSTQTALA
SMILES,TGI [1] [µM],Activity (Calf thymus DNA [2]),LC50 [3] [µM],TGI [4] [µM],TGI [5] [µM],inhibition [6],TGI [7] [µM],Activity (Albumin),inhibition [8],TGI [9] [µM],LC50 (concentration killing 50% of cells) [10] [µM],TGI [11] [µM],GI50 [12] [µM],GI50 [13] [µM],GI50 [14] [µM],GI50 [15] [µM],GI50 [16] [µM],"LC50 (lethal concentration, 50% cell kill) [17] [µM]",GI50 [18] [µM],LC50 [19] [µM],further results
Fc1ccc(Nc2nc(Nc3ccc(-c4nc5ccccc5[nH]4)cc3)c3cn[nH]c3n2)cc1,4.8,Active,> 100,5.37,7.35,Active,6.33,Active,Active,4.14,20.4,3.83,1.84,2.62,2.8,2.49,2.06,6.8,2.11,9.22,LC50 (lethal concentration 50) [20]: 6.92 µM; GI50 [21]: 1.78 µM; GI50 [22]: 1.99 µM; TGI [23]: 5.08 µM; Activity (Calf thymus DNA [24]): Active; LC50 (50% lethal concentration) [25]: 18.2 µM; Activity (Calf thymus DNA [26]): Active; GI50 [27]: 1.95 µM
OCCN1CCN(c2nc(Nc3ccc(-c4nc5ccccc5[nH]4)cc3)c3cn[nH]c3n2)CC1,3.83,Active,> 100,3.23,3.26,Active,1.22,Active,Active,2.96,5.72,2.12,1.76,0.44,1.81,1.84,1.47,5.71,1.57,5.97,LC50 (lethal concentration 50) [20]: 5.83 µM; GI50 [21]: 0.72 µM; GI50 [22]: 1.8 µM; TGI [23]: 3.26 µM; Activity (Calf thymus DNA [24]): Active; LC50 (50% lethal concentration) [25]: 5.85 µM; Activity (Calf thymus DNA [26]): Active; GI50 [27]: 1.49 µM
